System: SF-295
Test: Cytotoxicity against human SF295 cells
Assay type: functional
Settings: read-out: GI50
How it was run: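 Tested in a 60-cell-line human tumor panel screen; the read-out is growth inhibition, reported as GI50 for each cell line.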

SMILES | GI50
COc1cc(/C=C/c2cc(O)c(CC=C(C)C)c(O)c2)cc2c1O[C@]1(C)CC[C@@H](O)C(C)(C)[C@H]1C2 [SCHWEINFURTHIN F] | < 0.036 µM
CC(C)=CCc1c(O)cc(/C=C/c2cc(O)c3c(c2)C[C@@H]2C(C)(C)[C@H](O)CC[C@@]2(C)O3)cc1O [SCHWEINFURTHIN G] | 0.01 µM

From ChEMBL document CHEMBL3232844, “Synthesis and structure activity relationships of schweinfurthin indoles” (2014)
